The text below walks through data of PubChem BioAssay.

For orientation: inhibition means the change of the read-out against control, counted positive when it falls.

Test [1] in a line: inhibitors of TNFa-induced NFkB p65 translocation, primary screen, imaging, HUVEC, MLSMR starter and 10KST1 sets (AID 438;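 active means inhibition above 20% together with a positive visual image hit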;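 further: compound added about 3h40 before a 20 min TNFalpha stimulation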;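 on inhibition: signal is the nuclear over cytoplasmic p65 intensity ratio per well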). The conditions noted are these: HUVEC TNFa-induced p65 nuclear translocation; cell count: measured here: nuclei count (cytotoxicity indicator), at 2.08 µM; inhibition: at 2 µM, stronger effect = higher value, 0% TNFa-plus-vehicle, 100% no-TNFa wells.
Test [2] in a line: reduction of polyQ htt aggregates in cells – imaging, exon1htt(103Q)mCFP cells, high-content imaging, primary screen (AID 483;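 active means visual image review flags a hit and inhibition of aggregation exceeds 20%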;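 further: compound exposure lasted 3 days before fixation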;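 on nuclei count: percent of the per-plate median nuclei count of sample wells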). The following applies: exon1htt(103Q)mCFP cell line, aggregate imaging, at 2 µM; inhibition of aggregation: stronger effect = higher value; nuclei count: measured here: cell count, toxicity.
Test [3] is described as follows: endothelial E-selectin expression blockers – imaging, HUVEC, immunofluorescence, MLSMR starter and 10KST1 sets, primary screen (AID 487;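 active means visually confirmed hit in the image check and inhibition above 20%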;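 on inhibition: signal is fraction of cell area covered by stained E-selectin grains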;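 on nuclei count: 100% = median nuclei count of all wells on the same plate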). The conditions noted are these: HUVEC TNFalpha-induced E-selectin immunofluorescence imaging, at 2 µM; inhibition: stronger effect = higher value; nuclei count: measured here: cell number, toxicity.
The target in test [4] is Voltage-gated potassium channel subunit beta-2 (Rattus norvegicus) (UniProt P62483). Briefly: inhibitors of rat Kvbeta2 reductase activity – biochemical, NADPH fluorescence, primary screen (AID 622;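 active means fluorescence slope higher than the sample average by over 3 SD, cut at about -0.22 in these data, passing the limit was not always enough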;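 further: slope of raw intensity against log time taken from 70 to 1610 s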). The following applies: recombinant KvBeta, 4-cyanobenzaldehyde reduction, at 10 µM, stronger effect = higher value.
The target is the same in test [5]. Briefly: enhancers of rat Kvbeta2 NADPH turnover – biochemical, NADPH fluorescence, primary screen (AID 623;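 active means NADPH fluorescence slope more negative than the mean of all samples by about 3 SD, 99.7% confidence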;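 further: fluorescence intensity change per second fitted from 20 to 320 s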). The following applies: Recombinant KvBeta, NADPH fluorescence decrease slope, 10 min; at 10 µM; stronger effect = lower value.
Test [6] addresses Muscarinic acetylcholine receptor M4 (Homo sapiens) (UniProt P08173). Briefly: M4-linked GIRK flux change, two-sided – cell-based, HEK293 M4/GIRK, thallium flux, BTC-AM, M4 allosteric agonist project, primary screen (AID 625;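 active means fluorescence slope after compound addition differing from the mean of all tested samples at 99.7% confidence, mostly higher but some lower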;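 further: thallium influx through GIRK channels coupled to M4 in HEK293 cells with BTC-AM dye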). The conditions noted are these: at 10 µM, actives lie on both sides. Put shortly: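 Material – HEK293 cells with M4 receptor and GIRK channels · Buffer or medium – pH 7.3 thallium assay buffer · Doses – one dose, 10 µM final · Timing – cells overnight at 37 °C, BTC-AM loading 1 h, reads 2 min total · Measured by – kinetic fluorescence with BTC-AM dye · Controls – carbachol and DMSO controls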

A short description of test [7]: blockers of RIG-like receptor reporter activation – cell-based, Sendai virus stimulus, luciferase, 10K MLSCN set, TLR/RLR signaling modifier project, primary screen (AID 602276;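 active means inhibition at or above 50% at 10 µM; inactive means inhibition below 50%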;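 further: firefly luciferase from ISG56 promoter only with Renilla not read in this screen; 0% = Sendai virus plus DMSO and 100% = medium plus DMSO without virus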). The following applies: HEK293 RL24 IRF3 luciferase reporter, at 10 µM, stronger effect = higher value. (In a reporter assay the amount or activity of a reporter protein is the signal.)
Test [8] in a line: TLR3 IRF3 reporter activation blockers – cell-based, poly I:C stimulus, luciferase, 10K MLSCN set, primary screen (AID 602277). The conditions noted are these: HEK293-TLR3 RL24 IRF3 luciferase reporter, at 10 µM, stronger effect = higher value.

Each structure is given as a SMILES string. The source made the active and inactive calls.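 How the source made its calls, unless noted: active means inhibition of the reporter signal at or above 50%; inactive means inhibition below 50%.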

Sequence of Voltage-gated potassium channel subunit beta-2 (Rattus norvegicus) (P62483 whole entry, looked up): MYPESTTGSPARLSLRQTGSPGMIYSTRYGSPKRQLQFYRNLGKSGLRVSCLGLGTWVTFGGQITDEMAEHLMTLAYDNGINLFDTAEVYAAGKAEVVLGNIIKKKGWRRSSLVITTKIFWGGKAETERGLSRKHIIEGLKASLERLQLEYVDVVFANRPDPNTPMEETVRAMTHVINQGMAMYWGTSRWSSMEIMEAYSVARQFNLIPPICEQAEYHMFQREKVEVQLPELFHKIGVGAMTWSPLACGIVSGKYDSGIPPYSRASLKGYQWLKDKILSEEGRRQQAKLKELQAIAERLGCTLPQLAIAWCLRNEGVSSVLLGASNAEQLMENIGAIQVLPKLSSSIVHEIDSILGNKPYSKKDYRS
Sequence of Muscarinic acetylcholine receptor M4 (Homo sapiens) (P08173 whole entry, looked up): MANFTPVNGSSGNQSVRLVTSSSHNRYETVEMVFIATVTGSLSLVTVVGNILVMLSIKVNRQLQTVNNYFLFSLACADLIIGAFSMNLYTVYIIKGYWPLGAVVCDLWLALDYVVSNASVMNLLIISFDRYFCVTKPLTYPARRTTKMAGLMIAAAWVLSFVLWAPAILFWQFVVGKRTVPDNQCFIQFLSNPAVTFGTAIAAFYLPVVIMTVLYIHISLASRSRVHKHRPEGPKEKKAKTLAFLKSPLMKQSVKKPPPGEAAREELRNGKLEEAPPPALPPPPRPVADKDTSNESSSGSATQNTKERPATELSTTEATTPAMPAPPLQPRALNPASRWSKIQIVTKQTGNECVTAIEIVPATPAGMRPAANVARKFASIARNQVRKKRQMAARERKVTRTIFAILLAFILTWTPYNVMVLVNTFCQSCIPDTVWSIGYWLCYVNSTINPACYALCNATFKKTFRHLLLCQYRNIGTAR

On to `Cc1c(C(=O)O)sc2ncn(C)c(=O)c12`, for which the cell count in test [1] came out at 745. Also, the inhibition in test [1] is 2.8% (inactive); in test [3], 21% (inactive); in test [7], 2.12% (inactive); in test [8] it was -1.59% (inactive). Also, the inhibition of aggregation in test [2] is -9% (inactive). Moreover, the nuclei count stood at 116% in test [2] and 106% in test [3]. Further, the fluorescence slope in test [4] is -0.553 (inactive); in test [6], 0.00525 (inactive). For the same molecule, the NADPH fluorescence slope in test [5] is -2.2e-05 (inactive).

Turning to `CCOC(=O)c1ccc(NS(=O)(=O)c2ccc(SC)cc2)cc1`, the cell count in test [1] worked out at 643. Also, the inhibition in test [1] was -9% (inactive); in test [3], -21.6% (inactive); in test [7], 13.8% (inactive); in test [8] it was 16.1% (inactive). In test [2], the inhibition of aggregation is 4.8% (inactive). Further, the nuclei count in test [2] stood at 89%; in test [3], 88.3%. The figures for the fluorescence slope in test [4] and in test [6] were -0.48 (inactive) and 0.00382 (inactive), respectively. For the same molecule, the NADPH fluorescence slope in test [5] is -4.9e-05 (inactive).

With `COC(=O)c1ccc(CSc2nc3c(cnn3-c3ccc(C)c(C)c3)c(=O)[nH]2)o1`, the cell count in test [1] was determined as 433. In addition, the inhibition in test [1] is 9.3% (inactive); in test [3], -55.6% (inactive); in test [7], 8.02% (inactive); in test [8], 13.9% (inactive). In addition, in test [2], the inhibition of aggregation is 2.1% (inactive). Besides, the nuclei count in test [2] is 98.4%; in test [3], 108%. Further, the values for the fluorescence slope in test [4] and in test [6] were -0.388 (inactive) and 0.0057 (inactive), respectively. In test [5], the NADPH fluorescence slope was 0.000113 (inactive).

Turning to `C/C(Cl)=C\Cn1c(Nc2ccc(C)cc2)nc2c1c(=O)n(C)c(=O)n2C`, the cell count in test [1] amounted to 533. Besides, the inhibition was -1.1% (inactive) in test [1], -73.9% (inactive) in test [3], 16.1% (inactive) in test [7] and 17.5% (inactive) in test [8]. Also, the inhibition of aggregation in test [2] is 24.5% (inactive). Also, the results for the nuclei count in test [2] and in test [3] were 78.9% and 117%, respectively. Besides, the fluorescence slope in test [4] was -0.572 (inactive); in test [6], 0.00543 (inactive). In addition, in test [5], the NADPH fluorescence slope was -4.2e-05 (inactive).

As to `CCOc1nc2ccccc2nc1NS(=O)(=O)c1ccccc1`, the cell count in test [1] was 769. The inhibition in test [1] is -4.2% (inactive); in test [3] it was -10% (inactive); in test [7] it was 15.8% (inactive); in test [8], 20% (inactive). Also, the inhibition of aggregation in test [2] is 6.9% (inactive). Besides, the nuclei count in test [2] came to 126%; in test [3] it was 132%. Also, the fluorescence slope was -0.462 (inactive) in test [4] and 0.00417 (inactive) in test [6]. Also, the NADPH fluorescence slope in test [5] was -0.000234 (inactive).

Consider `CCN(Cc1nc2ccccc2c(=O)[nH]1)Cc1nc2cc(OC)c(OC)cc2c(=O)[nH]1`, for which the cell count in test [1] amounted to 403. Also, the inhibition is -19.9% (inactive) in test [1], -17.4% (inactive) in test [3], -12.7% (inactive) in test [7] and -12.6% (inactive) in test [8]. For the same molecule, the inhibition of aggregation in test [2] is 0% (inactive). Also, the nuclei count worked out at 113% in test [2] and 144% in test [3]. Also, the fluorescence slope is -0.324 (inactive) in test [4] and 0.00825 (inactive) in test [6]. Also, in test [5], the NADPH fluorescence slope is -3.7e-06 (inactive).

Take `Cc1cc(C)c(C)c(S(=O)(=O)Nc2ccc(O)cc2)c1C`: in test [1], the cell count stood at 187. Besides, the inhibition in test [1] is -8.6% (inactive); in test [3], -7.7% (inactive); in test [7], 10.8% (inactive); in test [8] it was 18.5% (inactive). For the same molecule, the inhibition of aggregation in test [2] is 37.3% (active). The figures for the nuclei count in test [2] and in test [3] were 87.5% and 74.8%, respectively. Moreover, the fluorescence slope in test [4] is -0.539 (inactive); in test [6] it was 0.00478 (inactive). Moreover, in test [5], the NADPH fluorescence slope was -1.7e-05 (inactive).

Turning to `Cc1cc(NC(=O)Cn2cnc3c(cnn3C(C)(C)C)c2=O)no1`, in test [1], the cell count came out at 645. Also, the inhibition is 1.1% (inactive) in test [1], 7% (inactive) in test [3], -18.6% (inactive) in test [7] and -0.822% (inactive) in test [8]. Further, the inhibition of aggregation in test [2] is -5.1% (inactive). Besides, the nuclei count in test [2] is 113%; in test [3], 102%. Moreover, the values for the fluorescence slope in test [4] and in test [6] were -0.573 (inactive) and 0.00541 (inactive), respectively. In test [5], the NADPH fluorescence slope was -3.1e-05 (inactive).

Regarding `CCOC(=O)C1CCN(S(=O)(=O)c2cc(Cl)c(C)cc2OC)CC1`, the cell count in test [1] is 441. Further, the inhibition in test [1] is -9.5% (inactive); in test [3], -41% (inactive); in test [7], 19.9% (inactive); in test [8] it was 38.6% (inactive). For the same molecule, the inhibition of aggregation in test [2] was -0.9% (inactive). The nuclei count in test [2] was determined as 109%; in test [3], 116%. Besides, the fluorescence slope in test [4] was -0.587 (inactive); in test [6], 0.00585 (inactive). In addition, the NADPH fluorescence slope in test [5] was 1.4e-05 (inactive).

Turning to `CCOC(=O)NC(=O)CSc1nnc(C)s1`, the cell count in test [1] amounted to 804. In addition, the inhibition is 4.3% (inactive) in test [1], -130% (inactive) in test [3], 18.9% (inactive) in test [7] and 17.5% (inactive) in test [8]. Moreover, in test [2], the inhibition of aggregation is -0.4% (inactive). In addition, the nuclei count in test [2] was 105%; in test [3] it was 135%. Also, the fluorescence slope in test [4] is -0.421 (inactive); in test [6], 0.00543 (inactive). Further, in test [5], the NADPH fluorescence slope is -9.6e-06 (inactive).

For the molecule `CCOC(=O)C1CCCN(C(=O)c2cccs2)C1` (centres undefined), the cell count in test [1] came to 330. For the same molecule, the inhibition is 3.3% (inactive) in test [1], 22% (inactive) in test [3], 12.8% (inactive) in test [7] and 3.43% (inactive) in test [8]. In test [2], the inhibition of aggregation was 13.3% (inactive). Moreover, the nuclei count in test [2] was 110%; in test [3], 104%. The fluorescence slope in test [4] was -0.456 (inactive); in test [6], 0.0055 (inactive). Moreover, the NADPH fluorescence slope in test [5] is -5e-05 (inactive).

Regarding `CCCn1c(SCC(=O)NCCc2ccccc2)nnc1-c1ccccn1`, the cell count in test [1] amounted to 501. For the same molecule, the inhibition in test [1] was -7.9% (inactive); in test [3], -28.9% (inactive); in test [7], 3.67% (inactive); in test [8] it was 12.4% (inactive). Besides, the inhibition of aggregation in test [2] is 12.6% (inactive). Besides, the values for the nuclei count in test [2] and in test [3] were 103% and 104%, respectively. For the same molecule, the fluorescence slope in test [4] is -0.543 (inactive); in test [6], 0.00518 (inactive). In test [5], the NADPH fluorescence slope was -4.4e-05 (inactive).

For `CCOC(=O)N1CCN(C(=O)CCc2c(C)nc3c(c(C)nn3-c3ccc(C)c(C)c3)c2C)CC1`, the cell count in test [1] was found to be 653. In addition, the inhibition in test [1] is 0.9% (inactive); in test [3] it was -63.4% (inactive); in test [7] it was 20.5% (inactive); in test [8] it was 13.8% (inactive). Also, the inhibition of aggregation in test [2] was -9.9% (inactive). In addition, the nuclei count in test [2] came out at 100%; in test [3], 116%. The values for the fluorescence slope in test [4] and in test [6] were -0.594 (inactive) and 0.00541 (inactive), respectively. In addition, in test [5], the NADPH fluorescence slope was 1.1e-05 (inactive).

For `O=C(CCN1CCN(C(=O)c2ccco2)CC1)Nc1ccc(F)cc1`, the cell count in test [1] was 356. Moreover, the inhibition was -2.6% (inactive) in test [1], -78.7% (inactive) in test [3], 11.5% (inactive) in test [7] and 20.2% (inactive) in test [8]. In addition, in test [2], the inhibition of aggregation is -11.1% (inactive). Moreover, the values for the nuclei count in test [2] and in test [3] were 87.1% and 108%, respectively. The fluorescence slope in test [4] is -0.459 (inactive); in test [6], 0.00658 (inactive). Moreover, in test [5], the NADPH fluorescence slope is 0.000122 (inactive).
